Data from ChEMBL document CHEMBL4190227, “Syntheses, toxicities and anti-inflammation of H2S-donors based on non-steroidal anti-inflammatory drugs” (Eur J Med Chem, 2017).
The source made the active and inactive calls. The calls are words filed in the database; no cut-off is given here.

Columns and labels:
[1] = system: RAW264.7; experiment: Antiinflammatory activity in mouse RAW264.7 cells assessed as increase in LPS-induced IL10 levels at 10 to 100 uM incubated for 24 hrs post LPS induction by ELISA; assay type: functional, cell-based
Procedure, shortened: (§1)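 LPS (1 μg/mL) for 4 h, then compound at 10, 50, 100 μM for 24 h; cells lysed in RIPA, spun 12,000×g 10 min, protein normalised by BCA to 0.1 mg/mL; target (TNF-α, HO-1, IL-10 or COX-2) quantified by sandwich ELISA kit with mouse-specific polyclonal antibodies; four independent experiments.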

[2] = species: Danio rerio; experiment: Toxicity in AB zebrafish embryo assessed as increase in embryo malformation measured at 96 hrs post fertilization by stereoscopic dissecting light microscopic analysis; assay type: organism-based; settings: in vivo
Procedure, shortened: (§2)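 AB embryos exposed from 4 hpf through 96 hpf to compound or DMF vehicle (1:1000); malformations scored at 96 hpf under stereoscopic dissecting microscope; 100 embryos per group in three replicates; three independent experiments, mean ± SD.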

[3] = (§3) Cytotoxicity against mouse RAW264.7 cells assessed as cell viability at 10 to 100 uM treated for 24 hrs post LPS induction by MTT assay; assay type: cell-based; settings: RAW264.7 cells, read-out: Activity
Procedure, shortened: (§4)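 Macrophages in high-glucose DMEM + 10% heat-inactivated FBS, 2 mM glutamine, 37 °C, 5% CO2; exposed 24 h to 10, 50, 100 μM with or without LPS 1 μg/mL; MTT added 4 h, formazan dissolved in DMSO, A570, expressed as % of control; four independent experiments.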

[4] = species: Danio rerio; experiment: Toxicity in AB zebrafish embryo assessed as embryonic spontaneous movement frequencies per minute at 1 to 20 uM measured at 24 hrs post fertilization by stereoscopic dissecting light microscopic analysis (reference value: 15 /min); assay type: organism-based; settings: in vivo
Procedure, shortened: (§5)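 AB embryos exposed from 4 to 24 hpf to compound (0.5–20 μM) or DMF vehicle (1:1000); ten embryos per group chosen randomly; spontaneous movement recorded under stereoscopic dissecting microscope, frequency per min counted at 24 hpf; three independent experiments, mean ± SD.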

[5] = species: Danio rerio; experiment: Toxicity in AB zebrafish embryo assessed as vitelline cyst at 0.5 uM measured at 96 hrs post fertilization by stereoscopic dissecting light microscopic analysis; assay type: organism-based; settings: in vivo; procedure, shortened: as §2
[6] = Drug degradation in phosphate buffer assessed as H2S release by measuring test compound half life at 40 uM measured every 5 mins in presence of L-cysteine by UV-Vis spectrometry; assay type: physicochemical
Procedure, shortened: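 Sulfide release at 37.5 °C: donor (40 mM THF stock) added to pH 7.4 phosphate buffer with 1.0 mM L-cysteine; aliquots taken every 5 min into zinc acetate/N,N-dimethyl-1,4-phenylenediamine/FeCl3 in HCl, A670 read 15 min later; H2S quantified against Na2S standard curve (5–150 μM); release curve plotted vs time; four independent experiments.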

[7] = Toxicity in AB zebrafish embryo assessed as percentage of embryos alive at 20 uM measured at 120 hrs post fertilization by dissecting light microscopic analysis relative to DMF; assay type: organism-based, Danio rerio; settings: read-out: Activity
Procedure, shortened: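 Wild-type AB zebrafish embryos, collected within 1 h of lights-on and washed in E3 medium, were exposed one embryo per well in 200 μL test solution, with plates sealed against evaporation. There were 100 embryos per group, split into three replicate groups. Mortality was recorded at 24–168 hpf. DMF vehicle (1:1000) served as control. Results are mean ± SD of three replicates.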

[8] = species: Danio rerio; experiment: Toxicity in AB zebrafish embryo assessed as reduction in embryonic spontaneous movement frequencies per minute up to 1 uM measured at 24 hrs post fertilization by stereoscopic dissecting light microscopic analysis; assay type: organism-based; settings: in vivo; procedure, shortened: as §5
[9] = target: T1, Nitric oxide synthase, inducible (Mus musculus) (UniProt P29477); experiment: Inhibition of iNOS in mouse RAW264.7 cells assessed as reduction in LPS-induced NO production at 50 uM administered for 24 hrs post LPS induction by Griess method relative to control; assay type: cell-based
T1 sequence (whole entry): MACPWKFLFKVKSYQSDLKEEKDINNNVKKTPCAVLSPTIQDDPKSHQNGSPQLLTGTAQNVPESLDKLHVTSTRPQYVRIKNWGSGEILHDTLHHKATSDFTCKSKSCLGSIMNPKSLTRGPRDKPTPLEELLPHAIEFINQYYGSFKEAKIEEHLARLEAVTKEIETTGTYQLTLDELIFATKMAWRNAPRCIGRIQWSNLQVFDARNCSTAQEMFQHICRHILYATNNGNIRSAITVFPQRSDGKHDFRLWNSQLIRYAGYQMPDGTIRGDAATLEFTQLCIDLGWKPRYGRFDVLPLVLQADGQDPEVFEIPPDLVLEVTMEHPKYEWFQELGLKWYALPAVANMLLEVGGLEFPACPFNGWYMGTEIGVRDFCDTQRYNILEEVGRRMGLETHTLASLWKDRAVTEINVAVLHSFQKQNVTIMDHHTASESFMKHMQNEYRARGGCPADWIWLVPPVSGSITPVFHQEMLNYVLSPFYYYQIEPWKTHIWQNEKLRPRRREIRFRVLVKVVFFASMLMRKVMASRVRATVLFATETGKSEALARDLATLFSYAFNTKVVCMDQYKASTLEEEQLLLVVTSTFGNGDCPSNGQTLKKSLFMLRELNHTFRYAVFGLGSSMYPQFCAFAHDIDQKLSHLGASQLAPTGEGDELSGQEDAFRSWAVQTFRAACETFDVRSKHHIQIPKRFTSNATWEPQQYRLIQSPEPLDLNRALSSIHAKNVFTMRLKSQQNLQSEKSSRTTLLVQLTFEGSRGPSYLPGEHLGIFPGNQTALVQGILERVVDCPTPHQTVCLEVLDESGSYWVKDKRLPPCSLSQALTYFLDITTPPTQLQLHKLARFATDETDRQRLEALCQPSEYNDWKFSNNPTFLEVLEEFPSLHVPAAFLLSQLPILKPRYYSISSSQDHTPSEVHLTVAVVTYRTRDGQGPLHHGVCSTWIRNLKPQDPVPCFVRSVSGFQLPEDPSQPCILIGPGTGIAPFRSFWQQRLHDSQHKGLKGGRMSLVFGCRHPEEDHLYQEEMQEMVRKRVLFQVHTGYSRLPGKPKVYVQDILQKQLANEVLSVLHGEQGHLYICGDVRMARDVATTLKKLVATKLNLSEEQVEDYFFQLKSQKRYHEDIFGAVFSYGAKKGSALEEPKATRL
Procedure, shortened: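 RAW264.7 cells stimulated with LPS 1 μg/mL for 4 h, then compound (10, 50, 100 μM) for 24 h; culture medium reacted with Griess reagents I and II, absorbance 570 nm; nitrite from sodium nitrite standard curve (0–100 μM in medium); four independent experiments, mean ± SD.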

[10] = system: RAW264.7; experiment: Antiinflammatory activity in mouse RAW264.7 cells assessed as LPS-induced TNFalpha levels at 100 uM incubated for 24 hrs post LPS induction by ELISA relative to control; assay type: functional; procedure, shortened: as §1
[11] = species: Danio rerio; experiment: Toxicity in AB zebrafish embryo assessed as rate of embryo malformation at 0.5 to 20 uM measured at 96 hrs post fertilization by stereoscopic dissecting light microscopic analysis relative to DMF; assay type: organism-based; settings: in vivo; procedure, shortened: as §2
[12] = species: Danio rerio; experiment: Toxicity in AB zebrafish embryo assessed as embryonic spontaneous movement frequencies per minute at 10 uM measured at 24 hrs post fertilization by stereoscopic dissecting light microscopic analysis (reference value: 15.9 /min); assay type: organism-based; settings: in vivo; procedure, shortened: as §5
[13] = system: RAW264.7; experiment: as §3; assay type: cell-based; settings: raw264.7, 24 h, 100 µM; procedure, shortened: as §4

Row | Structure (SMILES) | Activity [1] | Activity [2] | viability at 24 h, up to 100 µM [3] [%] | Activity [4] [min⁻¹] | Activity [5] | half-life at 40 µM [6] [min] | survival at 120 h, 20 µM [7] [%] | Activity [8] | inhibition [9] [%] | Activity [10] [%] | Activity [11] [%] | Activity [12] [min⁻¹] | Activity [13]
1 | CC(C)Cc1ccc(C(C)C(=O)Oc2ccc(C(N)=S)cc2)cc1 (centres undefined) | Active | Dose-dependent effect | 70 to 110 | 11 | Toxic |  |  |  |  |  |  |  | 
2 | CC(=O)Nc1ccc(OC(=O)CCCCC2CCSS2)cc1 (centres undefined) | Active |  |  |  |  | 14.1 | 41 | Non-Toxic | 60 | 50 | 3 | 13.5 | Non-Toxic
